Measurements reported in ChEMBL document CHEMBL4706494, “Design, synthesis characterization and biological evaluation of novel multi-isoform ALDH inhibitors as potential anticancer agents” (Eur J Med Chem, 2020).
Active and inactive are the calls of the source. The calls are words filed in the database; no cut-off is given here.

Tests used:
[1] = target: T1, Aldehyde dehydrogenase, dimeric NADP-preferring (Homo sapiens, UniProt P30838); assay: Inhibition of ALDH3A1 (unknown origin) assessed as NADH formation using 4-nitrobenzaldehyde as substrate
T1 sequence (P30838 whole entry): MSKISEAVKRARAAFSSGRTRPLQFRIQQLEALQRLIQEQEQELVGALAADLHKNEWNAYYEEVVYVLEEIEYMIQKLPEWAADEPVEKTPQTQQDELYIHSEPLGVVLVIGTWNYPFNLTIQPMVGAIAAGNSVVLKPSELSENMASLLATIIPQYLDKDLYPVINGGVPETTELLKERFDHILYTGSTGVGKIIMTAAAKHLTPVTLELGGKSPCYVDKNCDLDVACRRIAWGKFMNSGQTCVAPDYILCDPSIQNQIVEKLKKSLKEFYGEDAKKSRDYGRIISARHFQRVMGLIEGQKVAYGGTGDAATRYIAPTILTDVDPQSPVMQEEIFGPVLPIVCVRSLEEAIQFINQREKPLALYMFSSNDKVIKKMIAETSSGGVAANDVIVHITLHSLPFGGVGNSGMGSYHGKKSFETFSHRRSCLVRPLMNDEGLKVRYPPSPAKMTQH
Summary of the method: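 Protein at 0.2 µg/mL exposed 15 min to graded inhibitor concentrations. 1 mM 4-nitrobenzaldehyde substrate with NAD+ then added, run as for the ALDH1A1 assay.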

[2] = target: T2, Aldehyde dehydrogenase 1A1 (Homo sapiens, UniProt P00352); assay: Inhibition of ALDH1A1 (unknown origin) assessed as NADH formation using propionaldehyde as substrate
T2 sequence (P00352 whole entry): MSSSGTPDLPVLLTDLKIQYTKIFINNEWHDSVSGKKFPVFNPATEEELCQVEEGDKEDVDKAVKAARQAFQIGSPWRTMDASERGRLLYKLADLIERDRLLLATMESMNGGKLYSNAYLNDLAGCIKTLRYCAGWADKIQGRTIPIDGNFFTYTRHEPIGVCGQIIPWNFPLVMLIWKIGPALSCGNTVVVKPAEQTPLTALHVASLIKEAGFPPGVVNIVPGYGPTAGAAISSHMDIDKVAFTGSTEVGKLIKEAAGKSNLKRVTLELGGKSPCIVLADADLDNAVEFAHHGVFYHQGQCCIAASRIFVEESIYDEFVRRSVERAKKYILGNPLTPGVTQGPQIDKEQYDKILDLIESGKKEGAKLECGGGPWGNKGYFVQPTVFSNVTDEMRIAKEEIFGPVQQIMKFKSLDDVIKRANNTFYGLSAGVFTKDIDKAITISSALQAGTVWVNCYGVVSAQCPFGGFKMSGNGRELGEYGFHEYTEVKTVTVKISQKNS

[3] = target: T3, Aldehyde dehydrogenase, mitochondrial (Homo sapiens, UniProt P05091); assay: Inhibition of ALDH2 (unknown origin) assessed as NADH formation using acetaldehyde as substrate
T3 sequence (P05091 whole entry): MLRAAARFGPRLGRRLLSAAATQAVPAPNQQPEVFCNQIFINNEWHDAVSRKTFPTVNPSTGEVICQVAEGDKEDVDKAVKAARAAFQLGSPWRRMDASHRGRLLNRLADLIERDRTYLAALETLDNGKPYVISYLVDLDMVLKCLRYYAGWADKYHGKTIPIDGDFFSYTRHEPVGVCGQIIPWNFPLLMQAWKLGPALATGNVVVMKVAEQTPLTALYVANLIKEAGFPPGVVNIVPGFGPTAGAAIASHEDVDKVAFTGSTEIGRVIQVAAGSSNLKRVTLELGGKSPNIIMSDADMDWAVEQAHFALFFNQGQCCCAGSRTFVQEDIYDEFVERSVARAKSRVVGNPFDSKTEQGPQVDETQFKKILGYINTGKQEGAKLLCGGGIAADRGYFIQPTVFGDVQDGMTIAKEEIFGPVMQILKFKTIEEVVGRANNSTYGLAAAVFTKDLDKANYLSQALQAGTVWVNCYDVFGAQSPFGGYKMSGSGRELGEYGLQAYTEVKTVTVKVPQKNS
Summary of the method: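 Enzyme at 0.5 µg/mL preincubated 15 min with varied inhibitor concentrations. Reaction started with 2 mM acetaldehyde plus NAD+ in buffer, as for the ALDH1A1 assay.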

UACC-903 = assay: Antiproliferative activity against human UACC 903 cells measured after 72 hrs by MTS assay; format: functional, cell-based; conditions: UACC-903, 72 h
Summary of the method: (§1)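 Cells seeded at 5,000 per well, left overnight at 37°C in 5% CO2, then exposed to a range of compound concentrations for 72 h. IC50 was fitted from dose-response curves, 3 independent experiments, reported as mean + SD.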

[4] = Antiproliferative activity against human 1205Lu cells measured after 72 hrs by MTS assay; format: functional, cell-based; summary of the method: as §1
[5] = Cytotoxicity against human FF2441 cells measured after 72 hrs by MTS assay; format: cell-based; conditions: FF2441, 72 h; summary of the method: as §1
HCT-116 [6] = assay: Antiproliferative activity against human HCT116 cells measured after 72 hrs by MTS assay; format: functional, cell-based; conditions: HCT-116, 72 h; summary of the method: as §1
HT-29 = assay: Antiproliferative activity against human HT-29 cells measured after 72 hrs by MTS assay; format: functional, cell-based; conditions: HT-29, 72 h; summary of the method: as §1
NCI-H929 = assay: Antiproliferative activity against human NCIH929 cells measured after 72 hrs by MTS assay; format: functional, cell-based; conditions: NCI-H929, 72 h; summary of the method: as §1
U-266 = assay: Antiproliferative activity against human U266 cells measured after 72 hrs by MTS assay; format: functional, cell-based; conditions: U-266, 72 h; summary of the method: as §1
RPMI-8226 = assay: Antiproliferative activity against human RPMI8226 cells measured after 72 hrs by MTS assay; format: functional, cell-based; conditions: RPMI-8226, 72 h; summary of the method: as §1
[7] = Antiproliferative activity against human MM.1R cells measured after 72 hrs by MTS assay; format: functional, cell-based; summary of the method: as §1
MM1.S = assay: Antiproliferative activity against human MM.1S cells measured after 72 hrs by MTS assay; format: functional, cell-based; summary of the method: as §1
[8] = Toxicity in Swiss-Webster mouse assessed as body weight loss at 5 mg/kg/day, ip for 14 days; format: organism-based; conditions: in vivo, 336 h, time 14 day
Summary of the method: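 Swiss-Webster mice received 5 mg/kg/day i.p. once daily for 14 days. Body weight, behaviour and physical distress were monitored, with % weight change compared against DMSO vehicle controls.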

HCT-116 [9] = assay: Induction of ROS production in human HCT-116 cells at 5 uM incubated for 24 hrs by DCFDA staining based fluorescence microscopic analysis; format: functional, cell-based
HCT-116 [10] = assay: Induction of ROS production in human HCT-116 cells at 5 uM incubated for 24 hrs in presence of NAC by DCFDA staining based fluorescence microscopic analysis; format: functional, cell-based
HCT-116 [11] = assay: Induction of lipid peroxidation in human HCT-116 cells at 5 uM incubated for 24 hrs by TBARS assay; format: functional, cell-based
Summary of the method: (§2)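 HCT116 cells treated 24 h with 5 µM compound, with or without 10 mM NAC. Pellets were sonicated on ice in PBS and lipids hydrolysed with acetic acid/NaOH. Free MDA was reacted with TBA and read at 530 nm, compared with DMSO control.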

HCT-116 [12] = assay: Induction of lipid peroxidation in human HCT-116 cells at 5 uM incubated for 24 hrs in presence of NAC by TBARS assay; format: functional, cell-based; summary of the method: as §2
HCT-116 [13] = assay: Induction of apoptosis in human HCT-116 cells at 5 uM incubated for 24 hrs by annexinV- and […] staining based flow cytometry; format: functional, cell-based
Summary of the method: (§3)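 HCT116 cells treated 24 h with 5 µM compound, with or without 10 mM NAC. Cells were detached, PBS-washed, stained with Annexin-V-PE and 7-AAD, and analysed by flow cytometry. Annexin-V/7-AAD double-positive cells were scored as late apoptotic, relative to DMSO control.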

HCT-116 [14] = assay: Induction of apoptosis in human HCT-116 cells at 5 uM incubated for 24 hrs in presence of NAC by annexinV- and […] staining based flow cytometry; format: functional, cell-based; summary of the method: as §3
HCT-116 [15] = assay: Induction of cell cycle arrest in human HCT-116 cells assessed as accumulation of cells at G2/M phase at 5 uM incubated for 24 hrs by PI staining based flow cytometry; format: functional
Summary of the method: (§4)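 HCT116 cells given 5 µM compound for 24 h, with or without 10 mM NAC. Cells were detached, PBS-washed, fixed in 70% ethanol and stained with propidium iodide. DNA content read by flow cytometry for cell-cycle distribution.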

HCT-116 [16] = assay: Induction of cell cycle arrest in human HCT-116 cells assessed as accumulation of cells at G2/M phase at 5 uM incubated for 24 hrs in presence of NAC by PI staining based flow cytometry; format: functional; summary of the method: as §4

Row | IC50 [2] | IC50 [3] | SMILES | IC50 [1] | other results
1 | – | – | N=C(N)SCc1ccc(CN2C(=O)C(=O)c3cccc(Br)c32)cc1 | 6320 nM | –
2 | – | – | N=C(N)[Se]Cc1ccc(CN2C(=O)C(=O)c3cccc(F)c32)cc1 | 246 nM | –
3 | – | – | O=C1C(=O)N(Cc2ccccc2)c2ccccc21 | – | IC50 (UACC-903): > 100000 nM; IC50 [4]: > 100000 nM; IC50 [5]: > 100000 nM
4 | 8520 nM | > 10000 nM | N=C(N)SCc1ccc(CN2C(=O)C(=O)c3cc(Br)ccc32)cc1 | 4880 nM | –
5 | – | – | N=C(N)SCc1ccc(CN2C(=O)C(=O)c3ccccc32)cc1 | 4200 nM | –
6 | – | – | N=C(N)[Se]Cc1ccc(CN2C(=O)C(=O)c3cccc(Br)c32)cc1 | > 10000 nM | –
7 | – | – | N=C(N)SCc1ccc(CN2C(=O)C(=O)c3cccc(C(F)(F)F)c32)cc1 | 246 nM | –
8 | 334 nM | 2140 nM | Br.N=C(N)SCc1ccc(CN2C(=O)C(=O)c3cc(C(F)(F)F)ccc32)cc1 | 360 nM | IC50 (UACC-903): 5700 nM; IC50 [4]: 5700 nM; IC50 (HCT-116 [6]): 5700 nM; IC50 (HT-29): 4900 nM; IC50 (NCI-H929): 1500 nM; IC50 (U-266): 2600 nM; IC50 (RPMI-8226): 1600 nM; IC50 [7]: 1700 nM; IC50 (MM1.S): 2200 nM; IC50 [5]: 20700 nM; Activity [8]: 2%; Activity (HCT-116 [9]): Active; Activity (HCT-116 [10]): inactive; Activity (HCT-116 [11]): Active; Activity (HCT-116 [12]): inactive; Activity (HCT-116 [13]): Active; Activity (HCT-116 [14]): inactive; Activity (HCT-116 [15]): Active; Activity (HCT-116 [16]): inactive
9 | – | – | N=C(N)SCc1ccc(CN2C(=O)C(=O)c3cc(F)ccc32)cc1 | 2860 nM | –
10 | – | – | N=C(N)[Se]Cc1ccc(CN2C(=O)C(=O)c3cc(C(F)(F)F)ccc32)cc1 | 1520 nM | –
11 | 598 nM | > 10000 nM | N=C(N)SCc1ccc(CN2C(=O)C(=O)c3cccc(F)c32)cc1 | 241 nM | –
12 | 279 nM | 1640 nM | Br.N=C(N)SCc1ccc(CN2C(=O)C(=O)c3cc(Cl)cc(Cl)c32)cc1 | 219 nM | IC50 (UACC-903): 3000 nM; IC50 [4]: 2400 nM; IC50 (HCT-116 [6]): 3200 nM; IC50 (HT-29): 2600 nM; IC50 (NCI-H929): 700 nM; IC50 (U-266): 2700 nM; IC50 (RPMI-8226): 1300 nM; IC50 [7]: 1600 nM; IC50 (MM1.S): 1600 nM; IC50 [5]: 5400 nM; Activity [8]: 10%
13 | – | – | N=C(N)[Se]Cc1ccc(CN2C(=O)C(=O)c3cc(Br)ccc32)cc1 | 344 nM | –
14 | – | – | N=C(N)[Se]Cc1ccc(CN2C(=O)C(=O)c3cc(Cl)ccc32)cc1 | 2770 nM | –
15 | – | – | N=C(N)SCc1ccc(CN2C(=O)C(=O)c3cc(Cl)ccc32)cc1 | 3070 nM | –
16 | – | – | N=C(N)[Se]Cc1ccc(CN2C(=O)C(=O)c3cc(F)ccc32)cc1 | 2360 nM | –
17 | – | – | N=C(N)[Se]Cc1ccc(CN2C(=O)C(=O)c3cc(Cl)cc(Cl)c32)cc1 | 327 nM | –
18 | 177 nM | > 10000 nM | N=C(N)SCc1ccc(CN2C(=O)C(=O)c3cccc(Cl)c32)cc1 | 3590 nM | –
19 | – | – | N=C(N)SCc1ccc(CN2C(=O)C(=O)c3cc(F)cc(Br)c32)cc1 | 219 nM | –
20 | – | – | N=C(N)[Se]Cc1ccc(CN2C(=O)C(=O)c3ccccc32)cc1 | 4010 nM | –

Row | SMILES | IC50 [2] | IC50 [3] | IC50 [1] | other results
21 | N=C(N)[Se]Cc1ccc(CN2C(=O)C(=O)c3cccc(C(F)(F)F)c32)cc1 | 657 nM | 3490 nM | 251 nM | –
22 | N=C(N)[Se]Cc1ccc(CN2C(=O)C(=O)c3cc(Br)cc(Br)c32)cc1 | 397 nM | 2010 nM | 333 nM | –
23 | N=C(N)[Se]Cc1ccc(CN2C(=O)C(=O)c3cccc(Cl)c32)cc1 | > 10000 nM | > 10000 nM | > 10000 nM | –
24 | N=C(N)[Se]Cc1ccc(CN2C(=O)C(=O)c3cc(F)cc(Br)c32)cc1 | 420 nM | 1920 nM | 368 nM | –
